Assay results: ChEMBL document CHEMBL2429803, “Animal toxicity of hairpin pyrrole-imidazole polyamides varies with the turn unit” (J Med Chem, 2013)

Assays:
Mus musculus [1] = assay: Toxicity in C57BL/6J mouse assessed as mild multifocal hepatocellular necrosis and apoptosis in liver at 1 mg/kg, sc administered every 3 days for a cycle of 3 injections measured 2 days post last injection; assay type: organism-based; design: dose 1 mg/kg, route subcutaneous; settings: in vivo, 48 h
In short: (§1)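 Male C57BL/6J mice, 8 weeks old, given 1 mg/kg sc every 3 days for three injections and sacrificed 2 days after the last one. Two mice per group fixed in 10% formalin. A veterinary pathologist, blinded, examined cecum, duodenum, heart, ileum, kidney, liver, lung, pancreas, spleen and stomach. Lesions graded mild, moderate or severe.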

Mus musculus [2] = assay: Acute toxicity in C57BL/6J mouse assessed as lesions in stomach at 1 to 10 mg/kg, sc after 9 days; assay type: organism-based; design: dose 1-10 mg/kg, route subcutaneous; settings: in vivo, 216 h
In short: (§2)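 Male C57BL/6J mice, 8 weeks old, received a single sc dose (1, 3 or 10 mg/kg in 25% DMSO/saline, n = 4 per group) and were sacrificed after 9 days. Two representative animals per group were fixed in 10% formalin. Cecum, duodenum, heart, ileum, kidney, liver, lung, pancreas, spleen and stomach were examined blind by a veterinary pathologist and lesions graded mild, moderate or severe.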

Mus musculus [3] = assay: Acute toxicity in C57BL/6J mouse assessed as lesions in pancreas at 1 to 10 mg/kg, sc after 9 days; assay type: organism-based; design: dose 1-10 mg/kg, route subcutaneous; settings: in vivo, 216 h; in short: as §2
Mus musculus [4] = assay: Acute toxicity in C57BL/6J mouse assessed as lesions in lungs at 1 to 10 mg/kg, sc after 9 days; assay type: organism-based; design: dose 1-10 mg/kg, route subcutaneous; settings: in vivo, 216 h; in short: as §2
Mus musculus [5] = assay: Acute toxicity in C57BL/6J mouse assessed as lesions in heart at 1 to 10 mg/kg, sc after 9 days; assay type: organism-based; design: dose 1-10 mg/kg, route subcutaneous; settings: in vivo, 216 h; in short: as §2
Mus musculus [6] = assay: Acute toxicity in C57BL/6J mouse assessed as lesions in GI tract at 1 to 10 mg/kg, sc after 9 days; assay type: organism-based, Gastrointestinal tract; design: dose 1-10 mg/kg, route subcutaneous; settings: in vivo, 216 h; in short: as §2
Mus musculus [7] = assay: Acute toxicity in C57BL/6J mouse assessed as karyomegaly at 10 mg/kg, sc after 9 days; assay type: organism-based; design: dose 10 mg/kg, route subcutaneous; settings: in vivo, 216 h; in short: as §2
Mus musculus [8] = assay: Acute toxicity in C57BL/6J mouse assessed as milder tubular regeneration at 10 mg/kg, sc after 9 days; assay type: organism-based; design: dose 10 mg/kg, route subcutaneous; settings: in vivo, 216 h; in short: as §2
Mus musculus [9] = assay: Acute toxicity in C57BL/6J mouse assessed as hepatocellular necrosis and apoptosis at 3 mg/kg, sc after 9 days; assay type: organism-based; design: dose 3 mg/kg, route subcutaneous; settings: in vivo, 216 h; in short: as §2
Mus musculus [10] = assay: Acute toxicity in C57BL/6J mouse assessed as diffuse hepatocellular necrosis and apoptosis at 3 to 10 mg/kg, sc after 9 days; assay type: organism-based; design: dose 3-10 mg/kg, route subcutaneous; settings: in vivo, 216 h; in short: as §2
Mus musculus [11] = assay: Acute toxicity in C57BL/6J mouse at 10 mg/kg, sc after 9 days; assay type: organism-based; design: dose 10 mg/kg, route subcutaneous; settings: in vivo, 216 h
In short: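 Single sc injection in male 8-week-old C57BL/6J mice (1, 3 or 10 mg/kg in 25% DMSO/saline; n = 4 per group), followed for 9 days with daily weighing, then sacrifice. Toxicity was assessed by blinded histopathology of two mice per group and by blinded serum ALT, AST, total bilirubin, BUN and creatinine from retroorbital blood of all mice.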

Mus musculus [12] = assay: Acute toxicity in C57BL/6J mouse assessed as weight loss at 10 mg/kg, sc after 9 days; assay type: organism-based; design: dose 10 mg/kg, route subcutaneous; settings: in vivo, 216 h
In short: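 Male C57BL/6J mice, 8 weeks old, were acclimated 3 days and then given a single sc injection of 1, 3 or 10 mg/kg in 25% DMSO/saline vehicle (up to 200 μL), n = 4 per group. Weight, behaviour and appearance were monitored daily for 9 days before sacrifice. The humane end point was visible duress or weight loss over 15% of the original.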

Mus musculus [13] = assay: Toxicity in C57BL/6J mouse assessed as weight loss at 10 mg/kg, sc; assay type: organism-based; design: dose 10 mg/kg, route subcutaneous; settings: in vivo
In short: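 Single sc injection in 25% DMSO/saline to 8-week-old male C57BL/6J mice acclimated 3 days; groups of four receiving 1, 3 or 10 mg/kg. Weight monitored daily for 9 days, then sacrifice; euthanasia on visible duress or weight loss beyond 15% of original body weight.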

[14] = Metabolic stability in mouse liver microsomes after 1 hr by LC/MS/MS analysis in presence of NADPH; assay type: ADME, Microsome; settings: read-out: Stability
In short: (§3)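 Compound incubated at 37 °C for 60 min with 1 mg/mL human or mouse liver microsomes in 100 mM KH2PO4, 3 mM MgCl2, pH 7.4, with 2 mM NADPH or without it. Stopped with ice-cold methanol, then precipitate removed. Analyzed by LC/MS/MS as % remaining versus time zero. Duplicates.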

[15] = Metabolic stability in mouse liver microsomes after 1 hr by LC/MS/MS analysis; assay type: ADME, Microsome; settings: read-out: Stability; in short: as §3
[16] = Metabolic stability in human liver microsomes after 1 hr by LC/MS/MS analysis in presence of NADPH; assay type: ADME, Microsome; settings: read-out: Stability; in short: as §3
[17] = Metabolic stability in human liver microsomes after 1 hr by LC/MS/MS analysis; assay type: ADME, Microsome; settings: read-out: Stability; in short: as §3
Mus musculus [18] = assay: Toxicity in C57BL/6J mouse assessed as karyomegaly in kidney at 1 mg/kg, sc administered every 3 days for a cycle of 3 injections measured 2 days post last injection; assay type: organism-based; design: dose 1 mg/kg, route subcutaneous; settings: in vivo, 48 h; in short: as §1
Mus musculus [19] = assay: Toxicity in C57BL/6J mouse assessed as epithelial necrosis and apoptosis in kidney at 1 mg/kg, sc administered every 3 days for a cycle of 3 injections measured 2 days post last injection; assay type: organism-based; design: dose 1 mg/kg, route subcutaneous; settings: in vivo, 48 h; in short: as §1
Mus musculus [20] = assay: Toxicity in C57BL/6J mouse assessed as mild tubular attenuation in kidney at 1 mg/kg, sc administered every 3 days for a cycle of 3 injections measured 2 days post last injection; assay type: organism-based; design: dose 1 mg/kg, route subcutaneous; settings: in vivo, 48 h; in short: as §1
Mus musculus [21] = assay: Toxicity in C57BL/6J mouse assessed as morbidity at 1 mg/kg, sc administered every 3 days for a cycle of 3 injections; assay type: organism-based; design: dose 1 mg/kg, route subcutaneous; settings: in vivo, 72 h
In short: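 Male C57BL/6J mice, 3 per group, given 1 mg/kg sc every 3 days. Weight recorded on injection days. Watched for signs of duress. Humane end point was visible duress or weight loss over 15% of starting body weight.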

Mus musculus [22] = assay: Toxicity in C57BL/6J mouse assessed as weight loss at 1 mg/kg, sc administered every 3 days for a cycle of 3 injections; assay type: organism-based; design: dose 1 mg/kg, route subcutaneous; settings: in vivo, 72 h
In short: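 8-week-old male C57BL/6J mice, acclimated 3 days, groups of three, dosed sc in 25% DMSO/saline vehicle once every 3 days, sacrificed 2 days after the last injection. Body weight recorded on injection days and at end point; humane end point set at visible duress or >15% loss of original body weight.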

CN(CCCNC(=O)c1cccc(C(=O)O)c1)CCCNC(=O)c1cc(NC(=O)c2cc(NC(=O)c3cc(NC(=O)c4nc(NC(=O)[C@H](N)CCNC(=O)c5cc(NC(=O)c6cc(NC(=O)c7cc(NC(=O)c8nccn8C)cn7C)cn6C)cn5C)cn4C)cn3C)cn2C)cn1C
Activity (Mus musculus [1]): Toxic
Activity (Mus musculus [2]): Non-toxic
Activity (Mus musculus [3]): Non-toxic
Activity (Mus musculus [4]): Non-toxic
Activity (Mus musculus [5]): Non-toxic
Activity (Mus musculus [6]): Non-toxic
Activity (Mus musculus [7]): Toxic
Activity (Mus musculus [8]): Toxic
Activity (Mus musculus [9]): Toxic
Activity (Mus musculus [10]): Toxic
Activity (Mus musculus [11]): Non-toxic
Activity (Mus musculus [12]): Toxic
Activity (Mus musculus [13]): > 15%
remaining at 1 h [14]: > 90%
remaining at 1 h [15]: > 90%
remaining at 1 h [16]: > 90%
remaining at 1 h [17]: > 90%
Activity (Mus musculus [18]): Toxic
Activity (Mus musculus [19]): Toxic
Activity (Mus musculus [20]): Toxic
Activity (Mus musculus [21]): Non-toxic
Activity (Mus musculus [22]): Non-toxic
